Experiment [1] is described as follows: Ratio of Vmax/Km for human, mouse or rat SSAO. An outline of the steps: (§1)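 Crude membranes from human, rat or mouse adipocytes, made by hypo-osmotic lysis in 20 mM HES buffer with antiproteases (around 50 µg protein/assay). Incubated 30 min at 37 °C over a range of amine concentrations. H2O2 read spectrophotometrically with peroxidase, homovanillic acid and aminoantipyrine at 498 nm. Km and Vmax taken from Eadie-Hofstee plots; Vmax/Km ratio also given. Means ± SEM of 3-4 experiments.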

A short description of experiment [2]: Maximum velocity for semicarbazide-sensitive amine oxidase (SSAO) of human, mouse or rat crude membranes. Type of experiment: cell membranes. The conditions noted are these: Membrane. In short, it runs like this:
as §1

From ChEMBL document CHEMBL1138761, “Exploring the binding mode of semicarbazide-sensitive amine oxidase/VAP-1: identification of novel substrates with insulin-like activity” (J Med Chem, 2004) come the findings set out here.

“And” between values parts separate entries of the source, which are not always exact repeats. Equal entries are not always repeated.

On to `NCc1cccc2ccccc12`, for which, in experiment [1], the Ratio is 0.28 and 0.66 and 0.5.

With `COc1cccc(CN)c1OC`, the Vmax (nmol/min/mg protein) in experiment [2] was 1.1 and 3.2.

In the case of `NCc1ccc(S(N)(=O)=O)cc1`, the Ratio in experiment [1] was 0.007 and 0.01.
